Assay results taken from ChEMBL document CHEMBL4373640, “Synthesis and antitumor activity of aza-brazilan derivatives containing imidazolium salt pharmacophores” (Medchemcomm, 2019).

test system: A549; experiment: Cytotoxicity against human A549 cells assessed as reduction in cell viability after 48 hrs by MTS assay; type: functional, cell-based; settings: A549, 48 h
Method in brief: (§1)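 Cells (5 × 10^3 per well) were plated 12 h before treatment, then exposed continuously to compound for 48 h. MTS was added, with 1–4 h incubation at 37 °C and OD read at 490 nm. IC50 is the concentration cutting OD by 50% versus untreated cells, taken from dose–response curves. Values are the mean of three independent determinations.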

SMILES | IC50 [nM]
COc1ccc(C(=O)C[n+]2c(C)n(CCC(=O)N3C[C@@H]4Cc5ccccc5[C@@H]4c4cccc(OC)c43)c3ccccc32)cc1 | 10600
COc1cccc2c1N(CCCn1c[n+](Cc3ccc4ccccc4c3)c3cc(C)c(C)cc31)C[C@@H]1Cc3ccc(Br)cc3[C@H]21 | 5620
COc1cccc2c1N(C(=O)CCn1c(C)[n+](Cc3ccc4ccccc4c3)c3ccccc31)C[C@@H]1Cc3ccccc3[C@H]21 | 3680
COc1ccc(C(=O)C[n+]2c(C)n(CCCN3C[C@@H]4Cc5cc(OC)c(OC)cc5[C@@H]4c4cccc(OC)c43)c3ccccc32)cc1 | 14400
COc1cccc2c1N(CCCn1c[n+](Cc3ccc(C)cc3)c3cc(C)c(C)cc31)C[C@@H]1Cc3ccccc3[C@H]21 | 1510
COc1ccc(C(=O)C[n+]2cn(CCCN3C[C@@H]4Cc5cc(OC)c(OC)cc5[C@@H]4c4cccc(OC)c43)c3cc(C)c(C)cc32)cc1 | 8270
COc1cc2c(cc1OC)[C@@H]1c3cccc(OC)c3N(CCCn3c[n+](CC(=O)c4ccc5ccccc5c4)c4cc(C)c(C)cc43)C[C@@H]1C2 | 4910
COc1cccc2c1N(CCCn1c(C)nc3ccccc31)C[C@@H]1Cc3ccc(Br)cc3[C@H]21 | > 20000
COc1cc2c(cc1OC)[C@@H]1c3cccc(OC)c3N(C(=O)CCn3cnc4cc(C)c(C)cc43)C[C@@H]1C2 | > 20000
COc1cc2c(cc1OC)[C@@H]1c3cccc(OC)c3N(C(=O)CCn3c(C)nc4ccccc43)C[C@@H]1C2 | > 20000
COc1cccc2c1N(CCCn1c(C)nc3ccccc31)C[C@@H]1Cc3ccccc3[C@H]21 | > 20000
COc1cccc2c1N(C(=O)CCn1c[n+](CC(=O)c3ccc4ccccc4c3)c3cc(C)c(C)cc31)C[C@@H]1Cc3ccccc3[C@H]21 | 1990
COc1cccc2c1N(C(=O)CCn1c(C)[n+](CC(=O)c3ccc4ccccc4c3)c3ccccc31)C[C@@H]1Cc3ccccc3[C@H]21 | 4710
COc1cccc2c1N(C(=O)CCn1c(C)[n+](Cc3ccc(C)cc3)c3ccccc31)C[C@@H]1Cc3ccccc3[C@H]21 | 6270
COc1cc2c(cc1OC)[C@@H]1c3cccc(OC)c3N(CCCn3cnc4cc(C)c(C)cc43)C[C@@H]1C2 | > 20000
COc1cc2c(cc1OC)[C@@H]1c3cccc(OC)c3N(CCCn3c(C)[n+](Cc4ccc5ccccc5c4)c4ccccc43)C[C@@H]1C2 | 1530
COc1cccc2c1N(C(=O)CCn1c[n+](Cc3ccc4ccccc4c3)c3cc(C)c(C)cc31)C[C@@H]1Cc3ccc(Br)cc3[C@H]21 | 1450
COc1cccc2c1N(C(=O)CCn1cnc3cc(C)c(C)cc31)C[C@@H]1Cc3ccc(Br)cc3[C@H]21 | > 20000
COc1cccc2c1N(CCCn1c[n+](Cc3ccc4ccccc4c3)c3cc(C)c(C)cc31)C[C@@H]1Cc3ccccc3[C@H]21 | 1510
COc1cccc2c1N(C(=O)CCn1c(C)[n+](CC(=O)c3ccc4ccccc4c3)c3ccccc31)C[C@@H]1Cc3ccc(Br)cc3[C@H]21 | 2630
COc1cccc2c1N(CCCn1c(C)[n+](Cc3ccc4ccccc4c3)c3ccccc31)C[C@@H]1Cc3ccccc3[C@H]21 | 5740

test system: SW480; experiment: Cytotoxicity against human SW480 cells assessed as reduction in cell viability after 48 hrs by MTS assay; type: functional, cell-based; settings: SW480, 48 h; method in brief: as §1

SMILES | IC50 [nM]
COc1ccc(C(=O)C[n+]2c(C)n(CCC(=O)N3C[C@@H]4Cc5ccccc5[C@@H]4c4cccc(OC)c43)c3ccccc32)cc1 | 2650
COc1cccc2c1N(CCCn1c[n+](Cc3ccc4ccccc4c3)c3cc(C)c(C)cc31)C[C@@H]1Cc3ccc(Br)cc3[C@H]21 | 3920
COc1cccc2c1N(C(=O)CCn1c(C)[n+](Cc3ccc4ccccc4c3)c3ccccc31)C[C@@H]1Cc3ccccc3[C@H]21 | 770
COc1ccc(C(=O)C[n+]2c(C)n(CCCN3C[C@@H]4Cc5cc(OC)c(OC)cc5[C@@H]4c4cccc(OC)c43)c3ccccc32)cc1 | 2340
COc1cccc2c1N(CCCn1c[n+](Cc3ccc(C)cc3)c3cc(C)c(C)cc31)C[C@@H]1Cc3ccccc3[C@H]21 | 560
COc1ccc(C(=O)C[n+]2cn(CCCN3C[C@@H]4Cc5cc(OC)c(OC)cc5[C@@H]4c4cccc(OC)c43)c3cc(C)c(C)cc32)cc1 | 1800
COc1cc2c(cc1OC)[C@@H]1c3cccc(OC)c3N(CCCn3c[n+](CC(=O)c4ccc5ccccc5c4)c4cc(C)c(C)cc43)C[C@@H]1C2 | 1380
COc1cccc2c1N(CCCn1c(C)nc3ccccc31)C[C@@H]1Cc3ccc(Br)cc3[C@H]21 | > 20000
COc1cc2c(cc1OC)[C@@H]1c3cccc(OC)c3N(C(=O)CCn3cnc4cc(C)c(C)cc43)C[C@@H]1C2 | > 20000
COc1cc2c(cc1OC)[C@@H]1c3cccc(OC)c3N(C(=O)CCn3c(C)nc4ccccc43)C[C@@H]1C2 | > 20000
COc1cccc2c1N(CCCn1c(C)nc3ccccc31)C[C@@H]1Cc3ccccc3[C@H]21 | > 20000
COc1cccc2c1N(C(=O)CCn1c[n+](CC(=O)c3ccc4ccccc4c3)c3cc(C)c(C)cc31)C[C@@H]1Cc3ccccc3[C@H]21 | 1350
COc1cccc2c1N(C(=O)CCn1c(C)[n+](CC(=O)c3ccc4ccccc4c3)c3ccccc31)C[C@@H]1Cc3ccccc3[C@H]21 | 1440
COc1cccc2c1N(C(=O)CCn1c(C)[n+](Cc3ccc(C)cc3)c3ccccc31)C[C@@H]1Cc3ccccc3[C@H]21 | 1570
COc1cc2c(cc1OC)[C@@H]1c3cccc(OC)c3N(CCCn3cnc4cc(C)c(C)cc43)C[C@@H]1C2 | > 20000
COc1cc2c(cc1OC)[C@@H]1c3cccc(OC)c3N(CCCn3c(C)[n+](Cc4ccc5ccccc5c4)c4ccccc43)C[C@@H]1C2 | 1500
COc1cccc2c1N(C(=O)CCn1c[n+](Cc3ccc4ccccc4c3)c3cc(C)c(C)cc31)C[C@@H]1Cc3ccc(Br)cc3[C@H]21 | 1050
COc1cccc2c1N(C(=O)CCn1cnc3cc(C)c(C)cc31)C[C@@H]1Cc3ccc(Br)cc3[C@H]21 | > 20000
COc1cccc2c1N(CCCn1c[n+](Cc3ccc4ccccc4c3)c3cc(C)c(C)cc31)C[C@@H]1Cc3ccccc3[C@H]21 | 930
COc1cccc2c1N(C(=O)CCn1c(C)[n+](CC(=O)c3ccc4ccccc4c3)c3ccccc31)C[C@@H]1Cc3ccc(Br)cc3[C@H]21 | 1750
COc1cccc2c1N(CCCn1c(C)[n+](Cc3ccc4ccccc4c3)c3ccccc31)C[C@@H]1Cc3ccccc3[C@H]21 | 2160

test system: MCF7; experiment: Cytotoxicity against human MCF7 cells assessed as reduction in cell viability after 48 hrs by MTS assay; type: functional, cell-based; settings: MCF7, 48 h; method in brief: as §1

SMILES | IC50 [nM]
COc1ccc(C(=O)C[n+]2c(C)n(CCC(=O)N3C[C@@H]4Cc5ccccc5[C@@H]4c4cccc(OC)c43)c3ccccc32)cc1 | 3120
COc1cccc2c1N(CCCn1c[n+](Cc3ccc4ccccc4c3)c3cc(C)c(C)cc31)C[C@@H]1Cc3ccc(Br)cc3[C@H]21 | 840
COc1cccc2c1N(C(=O)CCn1c(C)[n+](Cc3ccc4ccccc4c3)c3ccccc31)C[C@@H]1Cc3ccccc3[C@H]21 | 960
COc1ccc(C(=O)C[n+]2c(C)n(CCCN3C[C@@H]4Cc5cc(OC)c(OC)cc5[C@@H]4c4cccc(OC)c43)c3ccccc32)cc1 | 3360
COc1cccc2c1N(CCCn1c[n+](Cc3ccc(C)cc3)c3cc(C)c(C)cc31)C[C@@H]1Cc3ccccc3[C@H]21 | 670
COc1ccc(C(=O)C[n+]2cn(CCCN3C[C@@H]4Cc5cc(OC)c(OC)cc5[C@@H]4c4cccc(OC)c43)c3cc(C)c(C)cc32)cc1 | 2140
COc1cc2c(cc1OC)[C@@H]1c3cccc(OC)c3N(CCCn3c[n+](CC(=O)c4ccc5ccccc5c4)c4cc(C)c(C)cc43)C[C@@H]1C2 | 1120
COc1cccc2c1N(CCCn1c(C)nc3ccccc31)C[C@@H]1Cc3ccc(Br)cc3[C@H]21 | > 20000
COc1cc2c(cc1OC)[C@@H]1c3cccc(OC)c3N(C(=O)CCn3cnc4cc(C)c(C)cc43)C[C@@H]1C2 | > 20000
COc1cc2c(cc1OC)[C@@H]1c3cccc(OC)c3N(C(=O)CCn3c(C)nc4ccccc43)C[C@@H]1C2 | > 20000
COc1cccc2c1N(CCCn1c(C)nc3ccccc31)C[C@@H]1Cc3ccccc3[C@H]21 | > 20000
COc1cccc2c1N(C(=O)CCn1c[n+](CC(=O)c3ccc4ccccc4c3)c3cc(C)c(C)cc31)C[C@@H]1Cc3ccccc3[C@H]21 | 1010
COc1cccc2c1N(C(=O)CCn1c(C)[n+](CC(=O)c3ccc4ccccc4c3)c3ccccc31)C[C@@H]1Cc3ccccc3[C@H]21 | 1460
COc1cccc2c1N(C(=O)CCn1c(C)[n+](Cc3ccc(C)cc3)c3ccccc31)C[C@@H]1Cc3ccccc3[C@H]21 | 1570
COc1cc2c(cc1OC)[C@@H]1c3cccc(OC)c3N(CCCn3cnc4cc(C)c(C)cc43)C[C@@H]1C2 | > 20000
COc1cc2c(cc1OC)[C@@H]1c3cccc(OC)c3N(CCCn3c(C)[n+](Cc4ccc5ccccc5c4)c4ccccc43)C[C@@H]1C2 | 1070
COc1cccc2c1N(C(=O)CCn1c[n+](Cc3ccc4ccccc4c3)c3cc(C)c(C)cc31)C[C@@H]1Cc3ccc(Br)cc3[C@H]21 | 1050
COc1cccc2c1N(C(=O)CCn1cnc3cc(C)c(C)cc31)C[C@@H]1Cc3ccc(Br)cc3[C@H]21 | > 20000
COc1cccc2c1N(CCCn1c[n+](Cc3ccc4ccccc4c3)c3cc(C)c(C)cc31)C[C@@H]1Cc3ccccc3[C@H]21 | 910
COc1cccc2c1N(C(=O)CCn1c(C)[n+](CC(=O)c3ccc4ccccc4c3)c3ccccc31)C[C@@H]1Cc3ccc(Br)cc3[C@H]21 | 1430
COc1cccc2c1N(CCCn1c(C)[n+](Cc3ccc4ccccc4c3)c3ccccc31)C[C@@H]1Cc3ccccc3[C@H]21 | 1020

test system: not listed separately; experiment: Cytotoxicity against human SMMC-7221 cells assessed as reduction in cell viability after 48 hrs by MTS assay; type: functional, cell-based; settings: SMMC-7221, 48 h; method in brief: as §1

SMILES | IC50 [nM]
COc1ccc(C(=O)C[n+]2c(C)n(CCC(=O)N3C[C@@H]4Cc5ccccc5[C@@H]4c4cccc(OC)c43)c3ccccc32)cc1 | 4620
COc1cccc2c1N(CCCn1c[n+](Cc3ccc4ccccc4c3)c3cc(C)c(C)cc31)C[C@@H]1Cc3ccc(Br)cc3[C@H]21 | 2160
COc1cccc2c1N(C(=O)CCn1c(C)[n+](Cc3ccc4ccccc4c3)c3ccccc31)C[C@@H]1Cc3ccccc3[C@H]21 | 1450
COc1ccc(C(=O)C[n+]2c(C)n(CCCN3C[C@@H]4Cc5cc(OC)c(OC)cc5[C@@H]4c4cccc(OC)c43)c3ccccc32)cc1 | 5360
COc1cccc2c1N(CCCn1c[n+](Cc3ccc(C)cc3)c3cc(C)c(C)cc31)C[C@@H]1Cc3ccccc3[C@H]21 | 660
COc1ccc(C(=O)C[n+]2cn(CCCN3C[C@@H]4Cc5cc(OC)c(OC)cc5[C@@H]4c4cccc(OC)c43)c3cc(C)c(C)cc32)cc1 | 4500
COc1cc2c(cc1OC)[C@@H]1c3cccc(OC)c3N(CCCn3c[n+](CC(=O)c4ccc5ccccc5c4)c4cc(C)c(C)cc43)C[C@@H]1C2 | 1710
COc1cccc2c1N(CCCn1c(C)nc3ccccc31)C[C@@H]1Cc3ccc(Br)cc3[C@H]21 | > 20000
COc1cc2c(cc1OC)[C@@H]1c3cccc(OC)c3N(C(=O)CCn3cnc4cc(C)c(C)cc43)C[C@@H]1C2 | > 20000
COc1cc2c(cc1OC)[C@@H]1c3cccc(OC)c3N(C(=O)CCn3c(C)nc4ccccc43)C[C@@H]1C2 | > 20000
COc1cccc2c1N(CCCn1c(C)nc3ccccc31)C[C@@H]1Cc3ccccc3[C@H]21 | > 20000
COc1cccc2c1N(C(=O)CCn1c[n+](CC(=O)c3ccc4ccccc4c3)c3cc(C)c(C)cc31)C[C@@H]1Cc3ccccc3[C@H]21 | 1120
COc1cccc2c1N(C(=O)CCn1c(C)[n+](CC(=O)c3ccc4ccccc4c3)c3ccccc31)C[C@@H]1Cc3ccccc3[C@H]21 | 1510
COc1cccc2c1N(C(=O)CCn1c(C)[n+](Cc3ccc(C)cc3)c3ccccc31)C[C@@H]1Cc3ccccc3[C@H]21 | 2040
COc1cc2c(cc1OC)[C@@H]1c3cccc(OC)c3N(CCCn3cnc4cc(C)c(C)cc43)C[C@@H]1C2 | > 20000
COc1cc2c(cc1OC)[C@@H]1c3cccc(OC)c3N(CCCn3c(C)[n+](Cc4ccc5ccccc5c4)c4ccccc43)C[C@@H]1C2 | 1130
COc1cccc2c1N(C(=O)CCn1c[n+](Cc3ccc4ccccc4c3)c3cc(C)c(C)cc31)C[C@@H]1Cc3ccc(Br)cc3[C@H]21 | 1090
COc1cccc2c1N(C(=O)CCn1cnc3cc(C)c(C)cc31)C[C@@H]1Cc3ccc(Br)cc3[C@H]21 | > 20000
COc1cccc2c1N(CCCn1c[n+](Cc3ccc4ccccc4c3)c3cc(C)c(C)cc31)C[C@@H]1Cc3ccccc3[C@H]21 | 850
COc1cccc2c1N(C(=O)CCn1c(C)[n+](CC(=O)c3ccc4ccccc4c3)c3ccccc31)C[C@@H]1Cc3ccc(Br)cc3[C@H]21 | 1580
COc1cccc2c1N(CCCn1c(C)[n+](Cc3ccc4ccccc4c3)c3ccccc31)C[C@@H]1Cc3ccccc3[C@H]21 | 2060
